# Assay results published in PubChem BioAssay AID504383 (The Scripps Research Institute Molecular Screening Center, 2011).
# About 1,200 (48%) of roughly 2,500 compounds were called active.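 The calls were made as follows: active = mean activation above the low control average plus 3 SD, as set in the primary screen (cut at about 12% in these data); inactive = the rest.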 So high a share suggests a set chosen from earlier hits. Some of the results follow.
# Molecular target: Troponin I, cardiac muscle (Homo sapiens) + Troponin T, cardiac muscle (Homo sapiens) + Troponin C, slow skeletal and cardiac muscles (Homo sapiens) (UniProt P19429+P45379+P63316)
# Test: cardiac RTF calcium sensitivity activators, confirmation, biochemical, IANBD-TnC fluorescence, triplicate (AID 504383);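 also: 0% = DMSO at 0.472 mM calcium and 100% = DMSO at 2.9 mM calcium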
# Details: IANBD-labeled cardiac RTF, Ca2+ sensitivity fluorescence, at 7.2 µM, active compounds read high, tested at EC20 calcium, 0.472 mM
# How it was run: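 Material: labelled regulated thin filaments; Reagent: 0.472 mM calcium; Incubation: 15 min compound incubation with filaments at 25 °C; Detection: filament fluorescence intensity; Evaluation: fluorescence increase normalised to calcium controls; Benchmarks: low control EC20 calcium, high control EC100 calcium.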
row,SMILES,activation
1,C=CCN1C(=O)/C(=C\c2ccc(N3CCOCC3)o2)C(=O)NC1=S,4% (inactive)
2,O=C1NC(=O)C(=Cc2ccc(N3CCOCC3)o2)C(=O)N1,2.33% (inactive)
3,N#CC(C#N)=Cc1ccc(C=C(C#N)C#N)cc1,1.09% (inactive)
4,Cc1ccc(/C=C2/Sc3ccc(C(=O)N4CCC5(CC4)OCCO5)cc3NC2=O)cc1,106% (active)
5,CCOc1ccc(N2C(=O)NC(=O)/C(=C\c3ccc(N4CCCCC4)o3)C2=O)cc1,154% (active)
6,CN1Cc2c(c(C#N)c(N)n(C)c2=S)CC1(C)C,4.38% (inactive)
7,CCn1c(O)c(C=Nc2ccc(N3CCOCC3)cc2)c(=O)n(CC)c1=S,88.4% (active)
8,CCc1ccccc1N1C(=O)/C(=C/c2ccc(N3CCN(C)CC3)o2)C(=O)NC1=S,1030% (active)
9,Cn1cc(C=C(C#N)C#N)c2ccccc21,69.5% (active)
10,COc1ccc(CN2C(=O)NC(=O)/C(=C/c3ccoc3)C2=O)cc1,10.9% (inactive)
11,COc1ccc(-n2c(O)c(/C=C/C=Nc3ccccc3)c(=O)[nH]c2=O)cc1,5.05% (inactive)
12,O=c1[nH]c(=S)n(-c2ccc(Br)cc2)c(O)c1C=Nc1ccc(N2CCOCC2)cc1,6.9% (inactive)
13,C=CCN1C(=O)/C(=C/c2ccc(N3CCOCC3)o2)C(=O)NC1=S,29.1% (active)
14,Cc1ccccc1N1C(=O)NC(=O)/C(=C/c2ccc(N3CCOCC3)o2)C1=O,42.7% (active)
15,CCCc1cc(=O)oc2cc(OCC(=O)N3C[C@H]4C[C@@H](C3)c3cccc(=O)n3C4)ccc12,113% (active)
16,CCCCn1c(O)c(/C=C/C=Nc2ccccc2)c(=O)[nH]c1=O,10% (inactive)
17,Cc1cc(C=C(C#N)C#N)ccc1N1CCCC1,13% (active)
18,C/C(=N\N1CCCCC1c1cccnc1)c1c(O)n(C2CCCCC2)c(=S)[nH]c1=O (configuration not stated),68.2% (active)
19,OC12CCCCC1C(c1ccccc1)NCC2 (configuration not stated),7.25% (inactive)
20,COC(=O)C1=C(c2cccc(OC)c2OC)C[C@@H]2CC[C@H]1N2C(=O)NCc1ccco1,13.3% (active)
21,O=c1[nH]c(=O)n(-c2ccccc2)c(O)c1/C=C/C=Nc1ccccc1,8.9% (inactive)
22,CN1C[C@H](CO)C=C2c3cccc4[nH]cc(c34)C[C@H]21,-3.89% (inactive)
23,O=C1NC(=O)N(c2cccc(Cl)c2)C(=O)/C1=C\c1ccc(Sc2nc3ccccc3[nH]2)o1,11.5% (inactive)

row,SMILES,activation
1,Cc1cc(Cl)ccc1C(=O)C1CCCN(C2CCSCC2)C1 (configuration not stated),2.78% (inactive)
2,CN1C(=O)/C(=C\c2ccc(N3CCCCC3)o2)C(=O)NC1=S,8.33% (inactive)
3,CN1/C(=C\C=C2C(=O)NC(=S)NC2=O)C(C)(C)c2ccccc21,10.4% (inactive)
4,O=C1NC(=O)C(=Cc2cn(CCOc3ccc4c(c3)OCO4)c3ccccc23)C(=O)N1,12.6% (active)
5,CCN(CC)c1ccc(N=Cc2c(O)n(Cc3ccco3)c(=O)[nH]c2=O)cc1,5.39% (inactive)
6,N#CC(C#N)=Cc1ccc(-c2ccccc2F)o1,45.7% (active)
7,Cn1c(O)c(/C=C/C=Nc2ccccc2)c(=O)n(C)c1=S,21.7% (active)
8,CN1C(=O)C(=Cc2sc(=O)n(-c3ccccc3)c2N2CCCCC2)C(=O)N(C)C1=O,3.11% (inactive)
9,Cn1c(O)c(/C=C/C=Nc2ccccc2)c(=O)n(C)c1=O,9.76% (inactive)
10,CN1C(=O)C(=Cc2ccc(N3CCCCCC3)o2)C(=O)N(C)C1=S,94.7% (active)
11,CCC(CO)NC(=O)C1C=C2c3cccc4[nH]cc(c34)CC2N(C)C1 (configuration not stated),9.84% (inactive)
12,CCN1C(=O)C(=Cc2ccc(N3CCOCC3)o2)C(=O)N(CC)C1=S,7.34% (inactive)
13,CCCCCCC(=O)N/N=C/c1c(O)n(CCc2ccccc2)c(=O)[nH]c1=O,-0.94% (inactive)
14,Cc1ccc(-n2c(O)c(C=NCC3CCCO3)c(=O)[nH]c2=O)c(C)c1 (configuration not stated),7.57% (inactive)
15,O=Cc1c(C(=O)O)n(Cc2ccc(Cl)cc2)c2ccccc12,7.27% (inactive)
16,CN1C(=O)C(=Cc2ccc(N3CCOCC3)o2)C(=O)N(C)C1=O,50.2% (active)
17,O=c1[nH]c(=O)n(C2CCCCC2)c(O)c1/C=C/C=Nc1ccccc1,12.3% (active)
18,CCCc1cc(=O)oc2cc(OCC(=O)N3CCC(C(=O)O)(c4ccccc4)CC3)ccc12,10.7% (inactive)
19,O=C1NC(=O)N(Cc2ccccc2)C(=O)/C1=C\N1CCCc2ccccc21,3.9% (inactive)
20,CC1=NCCc2c1[nH]c1cc(O)ccc21,5.4% (inactive)
21,Cc1cccc(N2C(=O)NC(=O)/C(=C\c3ccc4c(c3)CCCN4Cc3ccccc3)C2=O)c1,4.9% (inactive)
22,CC1=C[C@@H]2c3cccc4[nH]cc(c34)C[C@H]2N(C)C1,50% (active)
23,Cc1cc(N(CCCl)CCCl)ccc1C=Cc1ccncn1,17.4% (active)

row,SMILES,activation
1,CCOCCCNC(=O)C1c2cc(OC)c(OC)cc2C(=O)N2CCCCC12 (configuration not stated),2.74% (inactive)
2,COc1cccc2c1C(=O)c1c(O)c3c(c(O)c1C2=O)CC(O)(C(C)=NO)CC3OC1CC(N)C(O)C(C)O1 (configuration not stated),4.26% (inactive)
3,O=C1NC(=O)N(c2ccc3c(c2)OCO3)C(=O)/C1=C/c1ccc(N2CCCC2)o1,3.64% (inactive)
4,FC(F)(F)c1ccc2c(c1)nnn2C1CCN(Cc2nnnn2Cc2ccccc2)CC1,4.26% (inactive)
5,COCCOC(=O)c1c(N)n(Cc2ccco2)c2nc3ccccc3nc12,8.08% (inactive)
6,CN1C(=O)/C(=C/c2ccc(N3CCCCCC3)o2)C(=O)NC1=S,39% (active)
7,Cc1cc(C)c(Cn2c(C(=O)O)c(C=O)c3ccccc32)c(C)c1,10.3% (inactive)
8,O=c1[nH]c(O)c(/C=C2\C=Nc3ccc(OCc4ccccc4)cc32)c(=O)[nH]1,8.62% (inactive)
9,COCCNC(=O)c1c(N)n(Cc2ccco2)c2nc3ccccc3nc12,16.3% (active)
10,COC(=O)C1=C(c2cccc(OC)c2OC)C[C@@H]2CC[C@H]1N2C(=O)NCCCOC(C)C,5.72% (inactive)
11,O=C1NC(=O)N(c2ccc3c(c2)OCO3)C(=O)/C1=C\c1ccc(N2CCCCC2)o1,-1.01% (inactive)
12,O=c1[nH]c(=S)n(-c2ccccc2Cl)c(O)c1C=NCCN1CCNCC1,1670% (active)
13,CCN(CC)c1ccc(/C=C/[N+](=O)[O-])cc1,19.8% (active)
14,Cc1cc(N2CCCC2)ccc1C=C(C#N)C#N,95.7% (active)
15,COc1cc(/C=C2/C(=O)NC(=O)N(c3ccc(C)cc3)C2=O)cc(OC)c1OC,6.29% (inactive)
16,CN1CCN(c2ccc(/C=C3\C(=O)NC(=S)N(c4cccc(Br)c4)C3=O)o2)CC1,4.38% (inactive)
17,CN1CCc2cc3c(c4c2C1Cc1ccccc1-4)OCO3 (configuration not stated),13.5% (active)
18,O=C(CN1CCN(c2ccccc2F)CC1)Nc1cccnc1Cl,27.1% (active)
19,Cc1cccc(N2C(=O)/C(=C/c3ccc(N4CCN(C)CC4)o3)C(=O)NC2=S)c1C,16.4% (active)
20,O=c1[nH]c(O)c(C=Nc2ccccc2Oc2ccccc2)c(=O)[nH]1,10.2% (inactive)
21,Cc1ccc(-n2c(O)c(/C=C/C=Nc3ccccc3)c(=O)[nH]c2=O)cc1,26.4% (active)
22,CCN(CC)CCCOC(=O)C(OC(C)C)(c1ccccc1)c1ccccc1,57.9% (active)
23,Cc1ccccc1N1C(=O)NC(=O)/C(=C\c2cc(Br)c(N3CCOCC3)o2)C1=O,11% (inactive)

row,SMILES,activation
1,COc1ccc(CC(=O)N2CCN(C)CC2)cc1OC,13.3% (active)
2,Nc1c(C(=O)NCC2CCCO2)c2nc3ccccc3nc2n1Cc1ccco1 (configuration not stated),1930% (active)
3,Nc1ccc2ccc3cccc[n+]3c2c1,11.7% (active)
4,COc1ccc(OC)c(-n2c(O)c(C=NCCN3CCNCC3)c(=O)[nH]c2=S)c1,27.9% (active)
5,CN1C(=O)C(=Cc2ccc(N3CCOCC3)o2)C(=O)N(C)C1=S,10.3% (inactive)
6,C=CCn1c(O)c(C=NC2CCN(Cc3ccccc3)CC2)c(=O)[nH]c1=O,6.93% (inactive)
7,Cc1ccc(N2C(=O)NC(=O)/C(=C\c3ccoc3)C2=O)cc1,4.43% (inactive)
8,COc1ccc2c3c([nH]c2c1)C(C)=NCC3,9.9% (inactive)
9,CCCCN1C(=O)NC(=O)C2(Cc3ccccc3N3CCOCC32)C1=O (configuration not stated),4.27% (inactive)
10,NC(=O)c1c(NC(=O)c2ccc(S(=O)(=O)N(CCCl)CCCl)cc2)sc2c1CCCCC2,14.1% (active)
11,CCCCC(=O)N/N=C/c1c(O)n(CC)c(=S)n(CC)c1=O,4.35% (inactive)
12,CCN(CC)c1ccc(/C=C2\C(=O)NC(=S)N(C)C2=O)o1,25.4% (active)
13,CCN(CC)c1ccc(/C=C2\C(=O)NC(=S)N(c3ccc(OC)cc3OC)C2=O)o1,8.36% (inactive)
14,COc1ccc(N2C(=O)/C(=C/c3ccc(N(C)C)o3)C(=O)NC2=S)cc1,338% (active)
15,O=c1[nH]c(=O)n(Cc2ccc(F)cc2)c(O)c1/C=N/Nc1ccccc1,107% (active)
16,Cc1cccc(-n2c(O)c(/C=C/C=Nc3ccccc3)c(=O)[nH]c2=O)c1,414% (active)
17,CCCCn1c(O)c(C(=O)/C=C/c2c[nH]c3ccccc23)c(=O)[nH]c1=O,14.8% (active)
18,COc1ccccc1N1C(=O)NC(=O)/C(=C/c2ccc3c4c(cccc24)CC3)C1=O,2.54% (inactive)
19,CCN(CC)c1ccc(C=C2C(=O)N(C)C(=S)N(C)C2=O)o1,8.61% (inactive)
20,COc1ccc(N2C(=O)NC(=O)/C(=C\c3cn(C)c4ccccc34)C2=O)cc1,3.56% (inactive)
21,CCN(CC)c1ccc(/C=N/c2sc3c(c2C#N)C2CCN3CC2)c(O)c1,7.45% (inactive)
22,COC(=O)C1=C(c2ccc(F)cc2OCc2ccccc2)C[C@@H]2CC[C@H]1N2C(=O)NCc1ccc(OC)c(OC)c1,154% (active)
23,CNS(=O)(=O)c1ccc(N=Cc2c(O)n(-c3ccccc3)c(=O)[nH]c2=O)cc1,37.6% (active)
